STAT3 inh – reduces IL-6 driven STAT3 reporter signal; U3A cells, IL-6 STAT3-luciferase reporter, luminescence; host cell line lacks STAT1; inhibition, % at 5.5 µM; actives 0.89% (n = 190,000); AID 862;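 active means inhibition above the mean inhibition across all screened compounds plus 3 SD, cut at about 44% in these data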;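 further: 0% = DMSO only wells and 100% = 100 µM nifuroxazide control wells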
NF-kB neuron act – compounds increasing NF-kB expression in human neuronal cells; fold change at 12.5 µM; actives 1.6% (n = 190,000); AID 1239; NF-kB reporter expression; active compounds read high; in the data active means fold change above about 3.3
STAT3 act – activators of IL-6 induced STAT3 signaling; U3A cells, IL-6 STAT3-luciferase reporter, luminescence; 100% = signal with IL-6 EC80 alone; activation (% of control), % at 5.6 µM; actives 0.91% (n = 190,000); AID 871;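 active means activation above the screen-wide mean of compound activation plus 3 SD, cut at about 130% in these data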;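 further: 0% = background luminescence of wells with medium and substrate only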
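Material: STAT1-lacking human U3A cells, STAT3 luciferase reporter | Benchmarks: IL-6-only wells as 100% reference | Probe or stimulus: IL-6 (33 ng/mL) | Timing: Compound 1 h, then IL-6 6 h at 37 °C | Detection: Luminescence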
APP 5'UTR act – activates APP 5'UTR luciferase reporter; actives 1% (n = 190,000); SH-SY5Y APP 5'UTR luciferase reporter, luminescence; zero percent = DMSO vehicle wells; activation, % at 2 µM; AID 1276;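 active means activation above a set limit, based on mean plus 3 SD of controls, cut at about 140% in these data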
STAT1 blocker – inhibitors of IFN-gamma induced STAT1 signaling; AID 920; actives 0.35% (n = 200,000); NIH 3T3 STAT1-luciferase reporter, luminescence; inhibition, % at 5.5 µM;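 active means inhibition above a set limit, the mean inhibition across all tested compounds plus 3 SD, cut at about 34% in these data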;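 further: 0% = IFN-gamma with DMSO and 100% = IFN-gamma with 300 µM nifuroxazide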
STAT1 act – activators of IFN-gamma induced STAT1 signaling. NIH 3T3 STAT1-luciferase reporter, luminescence; 100% = IFN-gamma alone, no compound. activation (% of control), % at 5.5 µM. actives 2.6% (n = 200,000);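 active means activation above the screen-wide mean activation plus 3 SD, cut at about 130% in these data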;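 further: raw ratio to IFN-gamma control signal so 100% means no change and 0% no light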
* = called active by the depositor; . = not tested or not shown. Compounds with a hit are over-represented: about 4.9% of the library has one in this group of screens.

SMILES | STAT3 inh | NF-kB neuron act | STAT3 act | APP 5'UTR act | STAT1 blocker | STAT1 act
O=C(CC(c1ccco1)S(=O)(=O)c1ccccc1)c1ccccc1 (configuration not stated) | 12.3 | 1.93 | 93.6 | 19.6 | -2.0 | 103.5
c1ccc(CSc2ccc(-c3ccccn3)nn2)cc1 | 34.9 | 6.53* | 73.7 | 138.6* | -7.4 | 105.7
O=C(Cc1ccccc1)NS(=O)(=O)c1ccc(N=NN2CCOCC2)cc1 | 6.1 | 1.05 | 99.3 | 17.7 | 10.0 | 89.5
O=C1c2cccc3c(N4CCCCC4)ccc(c23)C(=O)N1c1cccc(O)c1 | 2.5 | 2.02 | 99.8 | 24.5 | -31.6 | 130.4*
CCOC(=O)c1nn(-c2ccc(Br)cc2)cc1C(=O)c1cccc2ccccc12 | 20.1 | 6.4* | 87.8 | 6.6 | -11.9 | 110.7
CN(C)c1ncnc2c1ncn2C1OC(CO)C(O)C1O (configuration not stated) | 43.6* | 0.36 | 67.0 | -39.6 | 61.8* | 43.0
COc1ccc2c(c1OC)C(=O)N1c3cccc(Cl)c3C(=O)OC21 (configuration not stated) | 6.8 | 1.2 | 96.4 | 11.1 | -3.9 | 103.5
COc1cc(C#N)ccc1OCC(=O)Nc1cccc(S(=O)(=O)N2CCCC2)c1 | 2.8 | 1.1 | 101.6 | 10.8 | 2.3 | 95.0
O=C1CC(/C=C/c2ccccc2)=Nc2ccccc2N1 | 8.6 | 4.03* | 94.5 | 127.7 | -43.8 | 141.9*
COc1ccc(-n2c(COc3cccc4ccccc34)nnc2SCC(=O)NCc2ccco2)cc1 | -0.3 | 0.95 | 97.8 | 4.0 | 8.1 | 92.5
COc1ccccc1NS(=O)(=O)c1cc(NC(=O)CNC(=O)c2ccc(C)s2)ccc1Cl | 7.9 | 1.08 | 96.5 | -4.5 | 7.4 | 93.4
COc1ccc(NC(=O)c2ccccc2)c([N+](=O)[O-])c1 | 6.7 | 1.17 | 98.3 | 48.8 | -38.6 | 131.6*
Cc1ccc(-n2ncc3c(NNC(=O)c4cccs4)ncnc32)cc1 | 17.3 | 1.18 | 91.3 | 22.5 | 2.4 | 97.5
CCC(=O)Nc1cccc(-c2cc3ccccc3oc2=O)c1 | 4.2 | 0.6 | 100.9 | 39.8 | -37.6 | 133.5*
c1ccc(OCc2nc(-c3ccccc3)no2)cc1 | 5.8 | 2.78 | 97.4 | 34.1 | -45.8 | 142.3*
Cc1cc(C)nc(Nc2n[nH]c(-c3ccc(N)cc3)n2)n1 | 5.1 | 3.17 | 95.8 | . | -54.0 | 156.3*
Cc1ccc(/C=C/C(=O)C2C(=O)c3ccccc3C2=O)cc1 | 60.5* | 2.37 | 54.4 | 57.5 | 34.0 | 68.9
CCCNC(=O)Cn1c(=O)cnc2ccccc21 | 3.2 | 0.99 | 93.9 | 11.8 | 0.9 | 99.2
CC(C)c1ccc(/C=N/Nc2ccc(C(=O)O)cc2)cc1 | 83.7* | 1.15 | 28.8 | 14.6 | 64.6* | 42.6
Cc1cccc(NC(=O)Cc2noc3ccccc23)c1 | -13.1 | 2 | 112.8 | 38.3 | -42.2 | 139.7*
CCOc1ccc(OCc2ccc(C(=O)N3CCCC3)o2)cc1 | -3.4 | 1.1 | 104.4 | 19.5 | 7.1 | 93.4
O=C(Cn1nnc2ccccc21)NCc1ccccc1 | -10.0 | 2.36 | 109.5 | 59.1 | -40.3 | 144.1*
Cn1c(NC2CCCCC2)c(N=O)c(=O)n(C)c1=O | 17.4 | 1.37 | 94.2 | -13.4 | -5.1 | 104.0
O=c1c(-c2cnn(-c3ccccc3)c2)coc2cc(O)ccc12 | 11.3 | 3.69* | 94.5 | 140.0* | -38.3 | 132.5*
C/C(Cn1cnc([N+](=O)[O-])n1)=N/NC(=O)COc1c(Cl)cc(Cl)cc1Cl | -3.6 | 0.86 | 107.5 | -15.3 | 9.9 | 91.3
SMILES | STAT3 inh | NF-kB neuron act | STAT3 act | APP 5'UTR act | STAT1 blocker | STAT1 act
CC(NC(=O)CNC(=O)C(Cc1ccccc1)NC(=O)OCc1ccccc1)C(N)=O (configuration not stated) | 4.0 | 1.25 | 99.6 | -16.5 | 5.8 | 93.5
Cc1nc(C(=O)N2CCc3c([nH]c4ccccc34)C2c2ccccn2)cs1 (configuration not stated) | -4.4 | 1.01 | 106.6 | -6.5 | 2.9 | 96.2
NC(=O)C(=O)NCCCN1CCOCC1 | -6.0 | 1.15 | 106.3 | 1.7 | -9.3 | 107.6
Oc1ccc(NC(=S)N=Nc2c(O)[nH]c3ccccc23)cc1 | 20.8 | 0.71 | 88.9 | 38.5 | -48.1 | 144.6*
Cc1ccc2ccc(C3C(=O)c4ccccc4C3=O)nc2c1 | -74.1 | . | 165.5* | 144.8* | -45.0 | 141.6*
Cc1ccc(CC2CC(=O)N(Cc3ccco3)C2=O)cc1 (configuration not stated) | 15.5 | 4.3* | 88.6 | 105.8 | -45.4 | 142.2*
N/C(=N\OC(=O)c1ccco1)c1cccc([N+](=O)[O-])c1 | 21.7 | 1.41 | 84.8 | 38.2 | -32.6 | 128.4
Cc1cccc(-c2noc(Cc3ccccc3)n2)c1 | 0.7 | 2.06 | 108.1 | 42.4 | -38.4 | 134.9*
CC(=O)Nc1ccc(-c2cc(-c3ccccc3)nc(-c3ccccc3)n2)cc1 | -5.3 | 1.69 | 103.5 | -9.2 | 8.4 | 92.5
COC(=O)Cn1c(C)nc2c(sc3nc(C)cc(C)c32)c1=O | 7.5 | 2.99 | 96.8 | 24.2 | -44.5 | 141.0*
NNc1nc2c(F)cccc2s1 | -55.5 | 1.18 | 152.1* | 141.6* | -51.4 | 146.4*
CCOc1ccc(C(=O)Nc2cccc(C(=O)O)c2)cc1Cl | 93.1* | 6.25* | 25.0 | 75.7 | 70.8* | 33.6
Cn1c(=O)oc2cc(S(=O)(=O)NCCC(=O)N3CC=C(c4ccccc4)CC3)ccc21 | 16.1 | 0.87 | 90.7 | -7.6 | 8.8 | 92.0
Cc1ccc2oc(-c3cccc(NC(=O)C4CCCO4)c3)nc2c1 (configuration not stated) | -9.1 | 3.99* | 109.9 | 55.9 | -43.2 | 139.8*
O=C(Cc1ccccc1)Nc1cccc(C(=O)O)c1O | 2.0 | 1.03 | 103.7 | 5.5 | -3.8 | 103.9
O=C(NCCCN1CCCC1=O)c1ccc2c(=O)n(-c3ccccc3F)c(=S)[nH]c2c1 | 13.8 | 1 | 91.4 | 5.8 | -1.9 | 100.6
Cc1occc1C(=O)N/N=C/c1c[nH]c2ccccc12 | -25.0 | 3.03 | 130.7 | 142.7* | -35.5 | 131.9*
O=C1Nc2ccccc2S/C1=C/Nc1cccc(Cl)c1 | 12.8 | 2.02 | 95.6 | 11.8 | -33.2 | 129.7*
Cc1nonc1C(=O)N/N=C/c1ccccc1 | -12.0 | 1.09 | 110.3 | 20.1 | -33.9 | 132.4*
Cc1cccc(CSc2cn(CC(=O)N3CCOCC3)c3ccccc23)c1 | -22.0 | 2.2 | 114.0 | 13.1 | -31.6 | 128.7*
O=C(C=C1SCCS1)/C=C/c1ccco1 | 30.1 | 5.92* | 77.4 | 157.9* | -16.0 | 114.3
Cc1ccc(C2=NN(S(C)(=O)=O)C(c3cccs3)C2)cc1 (configuration not stated) | -18.2 | 3.84* | 117.0 | 71.7 | -32.1 | 128.6*
C/C(=N/Nc1ccc(C(=O)O)cc1)c1ccc(O)c(O)c1O | -1.4 | 0.85 | 99.1 | 45.9 | 1.0 | 99.1
O=C(N=Nc1c(O)[nH]c2ccccc12)c1cccs1 | 19.5 | 5.62* | 89.9 | 154.3* | -42.9 | 140.7*
C(=C\c1nnc2c3ccccc3ncn12)/c1ccccc1 | -49.4 | 3.18 | 145.0* | -72.5 | -54.0 | 148.1*
CN(c1cc(=O)n2ccccc2n1)C1CCCCC1 | -2.5 | 1.26 | 105.8 | 20.4 | -5.2 | 104.8
COC(=O)c1ccc2nc(-c3ccc(S(C)(=O)=O)cc3)cn2c1 | -4.1 | 1.98 | 107.9 | 26.9 | -39.3 | 139.1*

Screening data (PubChem BioAssay)
